The values that follow come from PMC7416570 (ACS chemical biology, 2020).

The target in data set [1] is T1, hPD-L1 (Homo sapiens, UniProt Q9NZQ7). The data set can be described thus: Radiolabeled binding assay on immobilized hPD-L1. Particulars: for effect of mutation on hPD-L1 binding (alanine scanning): [35S]-labeled SPAM variants, binding normalized to [35S]-SPAM, n=3.
Data set [2] has as its target mPD-L1 (Mus musculus, UniProt Q9EP73). The data set can be described thus: Radiolabeled binding assay on immobilized mPD-L1. Particulars: radioactive binding assay. In short, it runs like this:
(§1)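 Peptide mRNA was translated in rabbit reticulocyte lysate with [35S]-methionine (2 μCi per 10 pmol template, 30 °C, 1 h). The resulting fusions were purified on oligo-dT agarose and tested for pull-down by the immobilized target protein, read as bead-retained radioactivity.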

For data set [3], the target named is T2, hPD-L2* (Homo sapiens, UniProt Q9BQ51).
T2 sequence (Q9BQ51 20-220): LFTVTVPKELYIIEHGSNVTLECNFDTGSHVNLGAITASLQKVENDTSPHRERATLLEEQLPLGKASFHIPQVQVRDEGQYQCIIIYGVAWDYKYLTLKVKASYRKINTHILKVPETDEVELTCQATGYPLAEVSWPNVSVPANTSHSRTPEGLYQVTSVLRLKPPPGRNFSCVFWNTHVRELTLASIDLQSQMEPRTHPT
The data set can be described thus: Radiolabeled binding assay on immobilized hPD-L2*. The settings on record: radioactive binding assay. In short, it runs like this:
as §1

Data set [4] has as its target T1, hPD-L1. The data set can be described thus: Radiolabeled binding assay on immobilized hPD-L1*. Particulars: radioactive binding assay. In a few lines:
as §1

The nature of data set [5]: Serum stability of [35S]-SPAM read out by binding to hPD-L1. Particulars: [35S]-labeled SPAM, 25% human serum, 37 °C, up to eight hours. It is filed as in vitro ADME.
Data set [6] deals with hPD-L1/mPD-1 interaction (Homo sapiens, UniProt Q9NZQ7). The data set can be described thus: ELISA/IP assay of the hPD-L1/mPD-1 interaction. The data set is classed as biochemical. Particulars: 10 μM SPAM, hPD-L1 and mPD-1 100 nM.
In data set [7] the target is hPD-L1 expressed on CHO-hPD-L1 cells (Homo sapiens, UniProt Q9NZQ7). The data set can be described thus: Antibody competition by flow cytometry, CHO-hPD-L1. It is filed as cell-based. The settings on record: pre-treatment 0–20 μM. A general note: A flow cytometer gives signals particle by particle.
In data set [8] the target is T1, hPD-L1. The settings on record: read-out: previously reported KD values PD-1/hPD-L1; cited from earlier work.

Entries after “also recorded” stand apart in the source; their conditions may differ. Where no end group is shown, it is not given here.

Chain of mPD-L1 (Q9EP73 19-239 limits assumed): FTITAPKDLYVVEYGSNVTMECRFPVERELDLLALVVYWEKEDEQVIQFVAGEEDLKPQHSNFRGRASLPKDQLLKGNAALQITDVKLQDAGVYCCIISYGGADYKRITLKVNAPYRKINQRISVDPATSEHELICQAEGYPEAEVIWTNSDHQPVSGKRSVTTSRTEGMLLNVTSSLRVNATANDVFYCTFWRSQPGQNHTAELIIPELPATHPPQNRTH

`C#CC[C@H](NC(=O)CNC(=O)[C@H](CO)NC(=O)[C@H](C)NC(=O)[C@H](Cc1ccc(O)cc1)NC(=O)[C@H](Cc1c[nH]cn1)NC(=O)[C@H](CC(C)C)NC(=O)[C@@H](NC(=O)[C@H](Cc1c[nH]c2ccccc12)NC(=O)[C@H](Cc1ccccc1)NC(=O)[C@H](CCCCN)NC(=O)[C@H](CC(N)=O)NC(=O)[C@H](CC(C)C)NC(=O)[C@@H](NC(=O)[C@H](Cc1c[nH]cn1)NC(=O)[C@H](CC(=O)O)NC(=O)[C@H](CC(C)C)NC(=O)[C@H](Cc1ccccc1)NC(=O)[C@@H](NC(=O)[C@@H]1CCCN1C(=O)[C@@H](N)CCSC)[C@@H](C)CC)[C@@H](C)CC)[C@@H](C)CC)C(N)=O` (stereo in doubt) [SPAM]: the “[35S]-labeled SPAM binding to immobilized hPD-L1” value in data set [1] (75 pmol hPD-L1 on streptavidin agarose, 4 °C, 1 h) is recorded as “efficiently pulled-down”. The “[35S]-labeled SPAM binding to mPD-L1” value in data set [2] was “no significant binding; also recorded: not pulled-down; also recorded: essentially no binding”. The “[35S]-labeled SPAM binding to hPD-L2*” value in data set [3] is recorded as “no significant binding; also recorded: essentially no binding”. Also, the “[35S]-labeled SPAM binding to hPD-L1*” value in data set [4] is “captured”. The “loss of binding to hPD-L1 after incubation in human serum” value in data set [5] is ~ 25%. For the same molecule, the “disruption of PD-1 binding to hPD-L1 at 10 μM” value in data set [6] is given as “almost completely disrupted”. Moreover, the “blocking of Fluorescein-16373 binding to CHO-hPD-L1” value in data set [7] (50 nM FAM-16373, flow cytometry) was “blocking”. Besides, the “blocking of Fluorescein-16377 binding to CHO-hPD-L1” value in data set [7] (50 nM FAM-16377, flow cytometry) is recorded as “blocking”.

As to “A18: SPAM variant with glycine substituted for alanine at position 18 (MPIFLDHILNKFWILHYGGSGSSG; also: [35S]-labeled methionine, peptide-RNA fusion)”, the “effect of mutation on hPD-L1 binding (alanine scanning)” value (“effect of mutation on hPD-L1 binding” below) in data set [1] is on record as “completely abolished”.

As to “D6A: SPAM variant with alanine substituted at position 6 (MPIFLAHILNKFWILHYAGSGSSG; also: [35S]-labeled methionine, peptide-RNA fusion)”, the “effect of mutation on hPD-L1 binding” value in data set [1] is “completely abolished”.

Turning to “F4A: SPAM variant with alanine substituted at position 4 (MPIALDHILNKFWILHYAGSGSSG; also: [35S]-labeled methionine, peptide-RNA fusion)”, in data set [1], the “effect of mutation on hPD-L1 binding” value is listed as “little or no significant influence”.

On to “F12A: SPAM variant with alanine substituted at position 12 (MPIFLDHILNKAWILHYAGSGSSG; also: [35S]-labeled methionine, peptide-RNA fusion)”, for which the “effect of mutation on hPD-L1 binding” value in data set [1] is on record as “completely abolished”.

Consider “H7A: SPAM variant with alanine substituted at position 7 (MPIFLDAILNKFWILHYAGSGSSG; also: [35S]-labeled methionine, peptide-RNA fusion)”, for which, in data set [1], the “effect of mutation on hPD-L1 binding” value is “completely abolished”.

For “H16A: SPAM variant with alanine substituted at position 16 (MPIFLDHILNKFWILAYAGSGSSG; also: [35S]-labeled methionine, peptide-RNA fusion)”, the “effect of mutation on hPD-L1 binding” value in data set [1] is given as “completely abolished”.

Take “I3A: SPAM variant with alanine substituted at position 3 (MPAFLDHILNKFWILHYAGSGSSG; also: [35S]-labeled methionine, peptide-RNA fusion)”: the “effect of mutation on hPD-L1 binding” value in data set [1] is “little or no significant influence”.

“I8A: SPAM variant with alanine substituted at position 8 (MPIFLDHALNKFWILHYAGSGSSG; also: [35S]-labeled methionine, peptide-RNA fusion)”: the “effect of mutation on hPD-L1 binding” value in data set [1] is “little or no significant influence”.

For the molecule “I14A: SPAM variant with alanine substituted at position 14 (MPIFLDHILNKFWALHYAGSGSSG; also: [35S]-labeled methionine, peptide-RNA fusion)”, the “effect of mutation on hPD-L1 binding” value in data set [1] was “completely abolished”.

Turning to “K11A: SPAM variant with alanine substituted at position 11 (MPIFLDHILNAFWILHYAGSGSSG; also: [35S]-labeled methionine, peptide-RNA fusion)”, the “effect of mutation on hPD-L1 binding” value in data set [1] is listed as “completely abolished”.

Consider “L5A: SPAM variant with alanine substituted at position 5 (MPIFADHILNKFWILHYAGSGSSG; also: [35S]-labeled methionine, peptide-RNA fusion)”, for which the “effect of mutation on hPD-L1 binding” value in data set [1] is reported as “little or no significant influence”.

Regarding “L9A: SPAM variant with alanine substituted at position 9 (MPIFLDHIANKFWILHYAGSGSSG; also: [35S]-labeled methionine, peptide-RNA fusion)”, the “effect of mutation on hPD-L1 binding” value in data set [1] is recorded as “little or no significant influence”.

As for “L15A: SPAM variant with alanine substituted at position 15 (MPIFLDHILNKFWIAHYAGSGSSG; also: [35S]-labeled methionine, peptide-RNA fusion)”, the “effect of mutation on hPD-L1 binding” value in data set [1] is “completely abolished”.

For the molecule “MRIFAVFIFMTYWHLLNA [hPD-L1 signal peptide, reference compound]”, the “binding of hPD-L1 signal peptide-mRNA fusion to hPD-L1 beads” value in data set [1] (streptavidin agarose beads loaded with 1.1 μM hPD-L1 (1,100 pmol)) was “some binding”.

As for “N10A: SPAM variant with alanine substituted at position 10 (MPIFLDHILAKFWILHYAGSGSSG; also: [35S]-labeled methionine, peptide-RNA fusion)”, the “effect of mutation on hPD-L1 binding” value in data set [1] was “completely abolished”.

Take “P2A: SPAM variant with alanine substituted at position 2 (MAIFLDHILNKFWILHYAGSGSSG; also: [35S]-labeled methionine, peptide-RNA fusion)”: in data set [1], the “effect of mutation on hPD-L1 binding” value is “decreased levels of hPD-L1 binding”.

With “W13A: SPAM variant with alanine substituted at position 13 (MPIFLDHILNKFAILHYAGSGSSG; also: [35S]-labeled methionine, peptide-RNA fusion)”, the “effect of mutation on hPD-L1 binding” value in data set [1] is given as “completely abolished”.

B1: mPD-1: extracellular domain of murine PD-1 (L25 to S157, C83S) with HA tag and His tag (protein)
chain: MALEVPNGPWRSLTFYPAWLTVSEGANATFTCSLSNWSEDLMLNWNRLSPSNQTEKQAAFSNGLSQPVQDARFQIIQLPNRHDFHMNILDTRRNDSGIYLCGAISLHPKAKIEESPGAELVVTERILETSTRYPS
modifications: left off: HA tag (…), C-terminal, kept | His tag, C-terminal, state not stated
Regarding B1, the Kd in data set [8] is 4 to 8 µM.
